Data set [1] relates to Rattus norvegicus. The data set is described as follows: Total body clearance in fasted Sprague-Dawley rat at 5 mg/kg, iv by LC/MS/MS analysis. The following applies: in vivo. More on the design: dose 5 mg/kg, route intravenous. The format is ADME, organism-based. The method, boiled down: (§1)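 Male Sprague-Dawley rats, 3 per treatment, carried jugular cannulae and were fasted 12 h with water. Compound was formulated at 2 mg/mL in 1:1 NMP:Solutol HS15 diluted with saline. Dosing was 5 mg/kg iv or 25 mg/kg oral gavage. Blood was drawn predose and at 5, 15, 30 min, 1, 3 and 6 h. Plasma was quantified by LC-MS/MS against an 8-point standard curve.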

The subject of data set [2] is Rattus norvegicus. The data set can be described thus: Volume of distribution at steady state in fasted Sprague-Dawley rat at 5 mg/kg, iv by LC/MS/MS analysis. The format is ADME, organism-based. As to conditions: in vivo. Also noted: dose 5 mg/kg, route intravenous. The method, boiled down: as §1
Data set [3] concerns Rattus norvegicus. The data set can be described thus: Cmax in fasted Sprague-Dawley rat plasma at 25 mg/kg, po after 6 hrs by LC/MS/MS analysis. Also noted: dose 25 mg/kg, route oral. The format is ADME, organism-based. As to conditions: in vivo. A digest of the protocol:
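Male rats, 3 per treatment, fitted with jugular vein cannulae two days before dosing and fasted 12 h (water allowed). Compound given by gavage at 25 mg/kg, formulated at 2 mg/mL in 1:1 NMP:Solutol HS15 diluted with saline. Blood taken predose and at 5, 15, 30 min, 1, 3 and 6 h. Plasma quantified by LC/MS against an 8-point standard curve; Cmax calculated by standard methods.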

For data set [4], the system named is Rattus norvegicus. The data set can be described thus: Oral bioavailability in fasted Sprague-Dawley rat at 25 mg/kg after 6 hrs by LC/MS/MS analysis. Type of data set: ADME, organism-based. As to conditions: in vivo. The method, boiled down:
as §1

The subject of data set [5] is Rattus norvegicus. The data set is described as follows: Half life in fasted Sprague-Dawley rat plasma at 5 mg/kg, iv by LC/MS/MS analysis. The format is ADME, organism-based. Also noted: dose 5 mg/kg, route intravenous. As to conditions: in vivo. A digest of the protocol:
as §1

Data set [6] can be described thus: Cytotoxicity against human HepG2(2.2.15) cells by MTT assay. The format is cell-based.

Structures are written as SMILES. Where only a bound is given, the exact number is not on record here.

The record followed here is ChEMBL document CHEMBL1811844, “Design, synthesis, and biological evaluation of triazolo-pyrimidine derivatives as novel inhibitors of hepatitis B virus surface antigen (HBsAg) secretion” (J Med Chem, 2011).

The molecule `Fc1cccc(F)c1C1C=C(c2ccc(Cl)cc2)Nc2ncnn21` (stereo unspecified) returned a CL in the data set on Rattus norvegicus [1] of 17 mL/min/kg. In the data set with Rattus norvegicus [2], this molecule had a volume of distribution (Vdss) of 2.6 L/kg. The molecule further showed a Cmax with Rattus norvegicus [3] of 1937 ng/mL. This molecule also returned a F in the data set on Rattus norvegicus [4] of 42%. Further, the t1/2 in the data set with Rattus norvegicus [5] came out at 2.4 h.

As for `Cc1ccc(C2=CC(c3c(F)cccc3Cl)n3ncnc3N2)cc1C` (stereo unspecified), the cytotoxic concentration (CC50) in data set [6] is greater than 50 µM.
